Screens: PubChem, several laboratories
The list is not random: actives were taken first. Their share in the collection is about 2.4%.
HNF4A DNA FP: change in binding of human HNF4 alpha to DNA; P41235; HNF4a-FITC DNA binding, fluorescence polarization, 1 h; activity change, % at 10 µM; 0.3% of 360,000 active; in the data active = activity change above about 30%, passing the limit was not always enough
Rin1 Abl inh: inhibitors of human Rin1-Abl protein interaction; inhibition, % at 7.35 µM; 0.4% of 360,000 active; P00519+Q13671; AID 588664; TR-FRET Rin1/Abl binding, biochemical; in the data active = inhibition above about 5%, passing the limit was not always enough
Rpn11 block: blocks the human proteasome subunit Rpn11. inhibition, % at 20 µM. AID 588493. O00487. human 26S proteasome, Ub4-pepOG fluorescence polarization; 20S core pre-blocked with epoxomicin. 0.59% of 360,000 active;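 active = inhibition at 20 µM, scaled to each plate's controls, above about 33%, limit read from the data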
CSN deneddyl inh: blocks human CSN-mediated cullin deneddylation. Q92905. Purified CSN, SCF-Nedd8-OG deneddylation, fluorescence polarization. inhibition, % at 12.5 µM. 0.38% of 360,000 active;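 active = pattern-corrected inhibition above about 35%, with an unprinted fluorescence ratio check between 0.5 and 1.5, limit read from the data, passing the limit was not always enough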;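 note: 0% = enzyme with substrate and 100% = substrate without enzyme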
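Test system: purified human Csn5 enzyme expressed in HEK293T cells. Amount: 0.24 nM enzyme. Reagent: SCFSkp2-Nedd8OG substrate at 10 nM final. Schedule: 90 min incubation of compound, enzyme and substrate at room temperature. Detection: fluorescence polarization. Read-out: % inhibition of substrate cleavage by Csn5.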
TPT1 inh: C. albicans TPT1 enzyme inhibition; recombinant caTPT1, FP RNA substrate dephosphorylation; inhibition, % at 5 µM; 0.81% of 300,000 active;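 active = inhibition above the mean of all tested compounds plus 3 SD, set per screening campaign, cut at about 24% in these data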;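 note: plate controls were DMSO alone for no effect and ferristatin control at 100 nM for full effect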
Neddyl block: blocks human cullin neddylation; P61081+Q13564; 0.58% of 360,000 active; TR-FRET cullin neddylation, biochemical; inhibition, % at 25 µM; in the data active = inhibition above about 36%
Neddyl inh conf: confirmation of human cullin neddylation inhibitors; shares compounds with Neddyl block; TR-FRET cullin neddylation biochemical assay; calls only at 25 µM; 13% of 1,800 active; AID 652217; in the data active = inhibition above about 40%;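 note: neddylation substrate is the cullin 1 ring ligase complex with SKP2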
Starred values were filed as active, the others as inactive; i = inactive; nt = no result shown; + = active, no number.

SMILES | HNF4A DNA FP | Rin1 Abl inh | Rpn11 block | CSN deneddyl inh | TPT1 inh | Neddyl block | Neddyl inh conf
CCC(Cc1ccccc1)NS(=O)(=O)c1c(C)nc2scc(C)n2c1=O (stereo not drawn) | -2 | -1 | -5 | 1 | 1 | 30 | nt
N#Cc1ccc(-c2nc3c4ccccc4ccn3c2CC2CCCCC2)cc1 | 2 | nt | nt | 1 | nt | 36 | nt
Cc1ccc(OC(=O)N(C)C[C@@H]2OCc3cn(nn3)CCCC(=O)N([C@@H](C)CO)C[C@H]2C)cc1 | 2 | 5 | -4 | 1 | nt | -18 | nt
On1nnc2ccc3ccccc3c21 | 0 | 1 | 4 | -2 | -2 | 18 | nt
O=C(COc1ccccc1)Nc1nccs1 | -1 | 2 | -3 | -6 | 2 | 0 | nt
Cc1cc2nc(-c3nnnn3-c3c(C)cccc3C)c(=O)[nH]c2cc1C | -2 | nt | nt | -4 | nt | 48* | i
CS(=O)(=O)Nc1ccc(C2=NN(C(=O)c3ccco3)C(c3ccccc3)C2)cc1 (stereo not drawn) | 2 | 0 | 1 | -2 | -2 | 41* | i
c1cnc2cc(-c3ccsc3)ncc2c1 | -2 | -2 | 3 | -1 | nt | 44* | +
CC(C)Cn1cc(C(=O)NCc2cccs2)c2c3ccccc3n(C)c2c1=O | 1 | 1 | -5 | 7 | -5 | 40* | i
N#Cc1cc(N2CCOCC2)nc2ccccc12 | -1 | 2 | 8 | -4 | -3 | 36* | i
CC(O)(P(=O)(O)O)P(=O)(O)O | -2 | 0 | -2 | -1 | nt | -4 | nt
CN(C)c1ccc(-c2ccnc3c2CC(C)(C(=O)Nc2ccc(F)c(Cl)c2)O3)cc1 (stereo not drawn) | -1 | -1 | 2 | -5 | nt | nt | nt
CCOC(=O)c1nonc1NC(C)=O | 4 | 2 | -2 | -2 | -3 | 3 | nt
CCN(CC)C1=N/C(=C\c2ccc(OC)cc2)C(=O)N1c1ccccc1 | -2 | 1 | 2 | 0 | -4 | 48* | i
CC(CNC(=O)COC(=O)c1ccco1)c1ccccc1 (stereo not drawn) | 0 | 3 | -2 | -1 | nt | -19 | nt
Cc1ccsc1C1Nc2ccccc2C(=O)N1O (stereo not drawn) | 2 | 3 | -18 | -12 | 0 | 1 | nt
Cc1sc2nc(-c3cccnc3)[nH]c(=O)c2c1-c1ccccc1 | -1 | -1 | 2 | 0 | 2 | 42* | i
CCNC(=O)COC(=O)c1ccc(-c2nc3ccccc3s2)s1 | 1 | 3 | -6 | -1 | -2 | 56* | i
CC(=O)c1cccc(NC(=O)C(C)OC(=O)c2ccc(-n3cnnn3)cc2)c1 (stereo not drawn) | 1 | 2 | 1 | 2 | nt | -3 | nt
CCN(CC)c1ccc(C(=O)N/N=C/c2ccc(OC)cc2OC)cc1 | 3 | -2 | 7 | 2 | -3 | 42* | i
O=S1(=O)N=C(N(CCO)/N=C/c2ccc(Br)cc2)c2ccccc21 | 3 | 0 | 3 | 2 | 0 | nt | nt
CN(C(=O)c1ccc(NC(=O)Cc2ccc(NC(=O)C3CCN(C(=O)CCc4ccccc4)CC3)cc2)cc1)C1CCCC1 | 4 | -1 | 11 | 0 | nt | -3 | nt
CN(CC(=O)Nc1ccccc1Cl)C(=O)COC(=O)c1ccc(S(=O)(=O)C(F)F)cc1 | 3 | -2 | 5 | 3 | 2 | -2 | nt
CC(NS(=O)(=O)c1ccc(OCC(=O)Nc2cccc([N+](=O)[O-])c2)cc1)c1ccccc1 (stereo not drawn) | 0 | -1 | 0 | -12 | -4 | -11 | nt
CCc1c(C)n2nc(C)cc2[nH]c1=O | 2 | -4 | 0 | 1 | -1 | 47* | +
SMILES | HNF4A DNA FP | Rin1 Abl inh | Rpn11 block | CSN deneddyl inh | TPT1 inh | Neddyl block | Neddyl inh conf
C/C(=N\NC(=S)NCC(C)(C)C)c1cc(F)cc(F)c1O | -2 | 2 | -4 | -5 | -3 | 45* | nt
Cc1ccc(Cn2c(=N)n(CC(=O)c3ccc([N+](=O)[O-])cc3)c3ccccc32)cc1 | 64* | 3 | nt | 42* | 2 | -29 | nt
CCOC(=O)N1CCN(C(=O)c2ccc3nc(-c4ccccc4)c(-c4ccccc4)nc3c2)CC1 | 0 | 3 | 2 | 3 | 1 | 42* | i
COc1ccc(N=C(C)C2C(=O)c3ccccc3C2=O)cc1 | 2 | 3 | 2 | -3 | nt | -37 | nt
O=C(O)CN1C(=O)/C(=C\c2cn(-c3ccccc3)nc2-c2ccccc2)SC1=S | -2 | 2 | -6 | 0 | 1 | -35 | nt
c1ccc(-c2cc(N3CCOCC3)nc3ccccc23)cc1 | 0 | -2 | 3 | 0 | 3 | 46* | i
Cc1ccc(Oc2nc3c(C)cccn3c(=O)c2/C=C(\C#N)C(N)=O)cc1 | 1 | -2 | -6 | -7 | -4 | 46* | i
Cn1cncc1C#Cc1ccc2cc(CCO)oc(=O)c2c1 | -1 | -1 | -2 | 2 | nt | 37* | i
O=C(CSc1ccc(F)cc1)NC1CCCCC1 | 0 | -1 | 5 | 1 | 4 | 2 | nt
COc1ncnc2c1ncn2CCCNCC(C)c1ccccc1 (stereo not drawn) | -3 | -3 | 6 | 0 | nt | 11 | nt
N#CC1=C(N)OC2=C(C(=O)CCC2)C1c1ccccc1 (stereo not drawn) | 8 | 3 | 0 | -5 | 0 | -12 | nt
Cc1oc(-c2cccs2)nc1CSCC(=O)NC1CC1 | 3 | -3 | 2 | 0 | -2 | 52* | i
COc1cc(/C=C/c2nnc3c4ccccc4ncn23)cc(OC)c1OC | -1 | 0 | 0 | -9 | -2 | 55* | i
O=C(O)c1cc2cc(OCc3ccccc3)ccc2[nH]1 | 0 | 0 | 6 | 2 | -2 | 51* | i
Brc1cccc(-c2nc(-c3ccncc3)no2)c1 | 0 | -2 | -1 | 6 | 1 | -11 | nt
CCc1cc2c3c(c(=O)oc2cc1OC(C)C(=O)O)CCCC3 (stereo not drawn) | -3 | 1 | -3 | -3 | 0 | nt | nt
Cn1c(=O)c2nc3ccccc3nc2n(C)c1=O | 1 | -4 | 0 | 9 | -1 | 14 | nt
CC(C)Nc1ncnc2c1ncn2[C@H]1CN(Cc2ccc(Cl)cc2)C[C@@H](CO)O1 | 2 | 6 | -3 | 0 | nt | 5 | nt
N#C/C(=C\c1c(Cl)cccc1Cl)c1nc2ccccc2[nH]1 | 0 | -2 | 5 | -2 | 0 | 46* | +
CCOC(=O)CNC(=O)COc1coc(CN2CCN(c3ccccc3F)CC2)cc1=O | 1 | 1 | -7 | -4 | -2 | -4 | nt
